Experimental data as given in PubChem BioAssay AID602403 (The Scripps Research Institute Molecular Screening Center, 2012).
Values without a mark were called inactive. Active and inactive are the calls of the source.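 Rule for the calls: active = inhibition of the enzyme-probe labelling of at least 50% at one fixed dose; inactive = inhibition below 50%.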

Target: Diacylglycerol lipase-alpha (Mus musculus) (UniProt Q6WQJ1)
Assay: blocking of DAGLa probe labeling in membranes – biochemical, gel-based competitive ABPP, recombinant, fluorescence, selectivity assay for DAGLb inhibitor project, late-stage follow-up (AID 602403)
Details: HEK293T membrane mouse DAGLa, at 0.4 µM, active compounds read high
In short: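 Material: membrane proteome of 293T HEK cells transiently overexpressing mouse DAGLa / Reagent: fluorescent activity-based probe HT-01 at 1 µM final / Timing: 30 min compound plus 30 min probe, 37 °C / Measured by: in-gel fluorescence after SDS-PAGE / Read-out basis: percent inhibition from band integrated optical density versus DMSO control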

Sequence of Diacylglycerol lipase-alpha (Mus musculus) (Q6WQJ1 whole entry, looked up): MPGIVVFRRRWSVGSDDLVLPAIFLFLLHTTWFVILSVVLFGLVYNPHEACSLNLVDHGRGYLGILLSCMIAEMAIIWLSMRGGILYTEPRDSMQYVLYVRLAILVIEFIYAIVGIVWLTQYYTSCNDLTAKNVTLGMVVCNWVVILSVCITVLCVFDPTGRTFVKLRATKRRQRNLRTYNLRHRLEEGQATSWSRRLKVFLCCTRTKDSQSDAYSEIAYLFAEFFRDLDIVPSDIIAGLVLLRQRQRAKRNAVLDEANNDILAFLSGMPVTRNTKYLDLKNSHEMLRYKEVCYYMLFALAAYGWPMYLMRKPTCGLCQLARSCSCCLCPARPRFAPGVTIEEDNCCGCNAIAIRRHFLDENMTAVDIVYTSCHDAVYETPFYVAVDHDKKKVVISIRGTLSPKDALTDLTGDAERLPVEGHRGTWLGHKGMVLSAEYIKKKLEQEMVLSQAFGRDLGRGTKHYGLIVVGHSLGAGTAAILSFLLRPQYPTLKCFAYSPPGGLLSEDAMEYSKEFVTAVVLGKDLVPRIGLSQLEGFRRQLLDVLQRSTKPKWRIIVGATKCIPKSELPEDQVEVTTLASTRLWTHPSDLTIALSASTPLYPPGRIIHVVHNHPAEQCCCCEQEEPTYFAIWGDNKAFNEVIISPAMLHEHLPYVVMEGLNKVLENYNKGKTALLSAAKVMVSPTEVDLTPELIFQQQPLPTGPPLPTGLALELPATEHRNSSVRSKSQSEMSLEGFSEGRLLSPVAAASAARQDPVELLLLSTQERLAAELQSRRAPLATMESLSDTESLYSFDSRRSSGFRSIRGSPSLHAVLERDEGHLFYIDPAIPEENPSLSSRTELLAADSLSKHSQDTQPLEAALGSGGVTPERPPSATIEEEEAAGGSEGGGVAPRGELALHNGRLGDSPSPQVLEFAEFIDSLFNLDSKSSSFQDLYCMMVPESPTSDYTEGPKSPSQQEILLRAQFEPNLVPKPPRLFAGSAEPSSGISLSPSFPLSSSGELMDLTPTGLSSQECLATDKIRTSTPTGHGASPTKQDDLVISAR

SMILES	inhibition
COc1ccccc1-c1ccc(-c2cn(C(=O)N3CCCCC3Cc3ccccc3)nn2)cc1 (stereo not drawn)	40%
O=C(N1CCCCC1Cc1ccccc1)n1cc(-c2ccc(OC(F)(F)F)cc2)nn1 (stereo not drawn)	50% (active)
COc1ccc(-c2ccc(-c3cn(C(=O)N4CCCCC4c4ccccc4)nn3)cc2)cc1 (stereo not drawn)	0%
